ARFGAP1 inhibitor: inhibits rat ARF GTPase activating protein 1 | Q62848 | Arfgap1-stimulated ARF1 GTP hydrolysis, GDP FP detection | inhibition, % at 16.5 µM | 360,000 tested, 0.26% active;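 active means inhibition above a per-plate limit, mean inhibition of low control wells plus 3 SD, cut at about 25% in these data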;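 further: 0% = DMSO wells with enzyme and 100% = wells lacking Arfgap1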
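System: truncated rat Arfgap1 GAP domain / Benchmarks: high control wells lacking Arfgap1, low control full reaction with DMSO / Times: compound-enzyme preincubation 20 min, reaction 120 min, detection 60 min, 25 °C / Repeats: one replicate per compound / Also added: human ARF1(Δ1-17)-GTP substrate / Measured by: Tracer-displacement fluorescence polarization with EDTA stop, 620/688 nm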
IMP-1 inhibitor: inhibitors of Pseudomonas aeruginosa IMP-1 metallo-beta-lactamase; purified IMP-1, nitrocefin hydrolysis, epi-absorbance fluorescence; inhibition, % at 5.6 µM; 290,000 tested, 0.45% active;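 active means inhibition above the mean plus 3 SD of all compounds in the same screening run, cut at about 4.5% in these data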;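 further: 0% = IMP-1 with DMSO and 100% = DMSO wells lacking enzyme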
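System: Purified recombinant IMP-1 metallo-beta-lactamase enzyme | Measured by: Fluorescence quenching readout, ex 480/em 530 nm | Replication: Singlicate | Incubation: 15 min preincubation plus 25 min reaction at 25 °C | Evaluation: Percent inhibition from optical density relative to buffer-blank wells | Benchmarks: DMSO with and without IMP-1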
VIM-2 inhibitor: inhibitors of Pseudomonas aeruginosa VIM-2 metallo-beta-lactamase; purified VIM-2, nitrocefin hydrolysis, epi-absorbance fluorescence; inhibition, % at 5.6 µM; 290,000 tested, 0.89% active;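 active means inhibition above the mean of all tested compounds plus 3 SD, cutoff set per screening run, cut at about 7.5% in these data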;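 further: red hydrolysis product quenches plate fluorescence so inhibitors raise well fluorescence; 0% = enzyme with DMSO and 100% = DMSO without enzyme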
PHOSPHO1 inh: PHOSPHO1 (human) inhibition | Q8TCT1 | recombinant PHOSPHO1, absorbance phosphatase assay | inhibition, % at 13.3 µM | 290,000 tested, 1.1% active | AID 1565; in the data active means inhibition above about 60%
Target sequence (Q8TCT1 whole entry, looked up): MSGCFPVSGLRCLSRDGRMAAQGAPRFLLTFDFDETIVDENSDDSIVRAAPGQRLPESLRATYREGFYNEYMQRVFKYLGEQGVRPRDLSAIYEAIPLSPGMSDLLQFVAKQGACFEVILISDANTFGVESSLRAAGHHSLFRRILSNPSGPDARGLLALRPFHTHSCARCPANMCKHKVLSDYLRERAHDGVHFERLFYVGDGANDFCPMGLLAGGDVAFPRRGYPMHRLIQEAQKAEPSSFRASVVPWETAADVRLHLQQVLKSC
ASAP1 GAP inh: blocks human ASAP1-stimulated Arf1 GTP hydrolysis. GDP FP detection. inhibition, % at 16.5 µM. 360,000 tested, 0.19% active. AID 624377; in the data active means inhibition above about 25%;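 further: 0% = vehicle with enzyme and substrate and 100% = no enzyme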
Target sequence (Q9ULH1 325-724 limits assumed): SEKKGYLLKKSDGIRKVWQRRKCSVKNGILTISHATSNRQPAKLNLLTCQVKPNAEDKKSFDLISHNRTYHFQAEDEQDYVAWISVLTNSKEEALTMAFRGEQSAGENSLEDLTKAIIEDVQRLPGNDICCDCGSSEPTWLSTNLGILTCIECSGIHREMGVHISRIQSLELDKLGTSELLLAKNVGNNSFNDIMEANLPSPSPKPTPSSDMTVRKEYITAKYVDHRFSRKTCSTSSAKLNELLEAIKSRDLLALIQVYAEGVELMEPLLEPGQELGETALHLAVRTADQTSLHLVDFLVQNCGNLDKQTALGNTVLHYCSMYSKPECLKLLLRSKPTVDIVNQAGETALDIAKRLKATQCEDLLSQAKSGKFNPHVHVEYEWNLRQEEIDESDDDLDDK
Calb FLC: affects C. albicans growth with fluconazole. growth inhibition, % (concentration not given with the values). C. albicans CaCi-2 + fluconazole, Alamar Blue growth, 48 h. 300,000 tested, 0.57% active. AID 1979;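 active means growth inhibition above about 58% in most replicates, limit read from the data, passing the limit was not always enough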;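 further: all wells also contain fluconazole at 8 µg/ml as a sub-toxic cotreatment; 0% = median of DMSO wells and 100% = median of geldanamycin control wells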
* hit, by the source's call; ? = inconclusive; · = no result shown. This is a sample that favours compounds with a hit; in the whole collection about 2.6% have one here.

SMILES	ARFGAP1 inhibitor	IMP-1 inhibitor	VIM-2 inhibitor	PHOSPHO1 inh	ASAP1 GAP inh	Calb FLC
COc1ccc(-c2c[n+]3c(n2-c2ccc(C)cc2)CCCCC3)cc1	7	-2	0	-27	-2	-8
CCn1c(-c2ccc(Cl)cc2)n[nH]c1=S	8	-4	-4	71*	-3	2
Cc1ccccc1-n1c(SCC(=O)c2cc(C)n(C)c2C)nnc1-c1cccnc1	·	-4	-6	86*	·	9
O=C(NNc1ccc(Cl)cc1)c1cccs1	-5	-1	-2	-50	2	82*
C[C@H]1[C@@H]2C[C@@]3(O[C@H](c4ccccn4)N=C3C[C@@H]1c1ccccc1)N(Cc1ccncc1)C2=O	0	·	·	·	-4	·
COC(=O)[C@]12C[C@H](CC(=O)NCc3cccc4ccccc34)C(=O)N(Cc3ccc4c(c3)OCO4)C1=C[C@H](COCc1ccccc1)O[C@@H]2C	3	·	·	·	3	·
CCC(=O)NC(=S)NNC(=O)c1ccc(OC)cc1	6	-2	-9	-11	3	-6
Cc1cccc(N2C(=O)c3cccc4cccc(c34)C2=O)c1	-2	-3	-3	13	-5	12
O=C(O)COc1ccc(Br)cc1/C=C1/SC(=O)N(CC(=O)N2CCCC2)C1=O	8	43*	-1	36	-2	47
Cn1c(=O)c2cc(NC(=O)Nc3cccnc3)ccc2n1-c1ccc(C(C)(C)C)cc1	4	·	·	·	-12	·
N#Cc1c(C(F)(F)F)cc(-c2cccc(Cl)c2)[nH]c1=O	5	0	8.7*	0	5	0
COc1cc(/C=C2\SC(=S)N(NC(=O)c3ccccc3O)C2=O)ccc1O	-10	-8	-4	24	5	12
COC(=O)c1ccc(COc2ccc(/C=N/Nc3cccc(C(=O)O)c3)cc2)cc1	-2	-4	-3	68*	-7	4
COc1cc(C2CC(=O)N3CN(c4ccccc4C)CSC3=C2C#N)cc(OC)c1OC (stereo unspecified)	8	-4	-3	88*	6	?
CCOC(=O)C1=NN(c2cccc(C)c2)C2(S1)SC(C(C)=O)=C(C)N2c1ccccc1 (stereo unspecified)	-5	4	1	62*	-9	0
Cc1cc2c(c(=O)o1)C(CCC1CCCCC1)C(C#N)=C(N)O2 (stereo unspecified)	13	11*	-2	15	-5	-1
COc1cccc(CNC(=O)[C@H]2CCCN2C(=O)[C@H]2CCCN2C(=O)c2ccc(F)c(F)c2)c1	-4	·	·	·	-10	·
Cc1ccc(S(=O)(=O)CNC(=S)c2ccc3ccccc3c2)cc1	6	-2	2	86*	6	0
N#Cc1cc2cc3c(cc2nc1N1CCOCC1)OCO3	-15	4.5*	-1	1	-4	-7
Clc1ccc(-c2c[n+](Cc3ccc(Br)cc3)c3n2CCCCC3)cc1	-12	1	-2	8	10	106*
Oc1oc(-c2ccccc2)nc1/C=N/c1ccccn1	-5	-3	2	1	1	2
N=C1C(c2nc(-c3ccc(Cl)cc3)cs2)=C(O)CN1CCCN1CCOCC1	16	-3	14*	-75	10	3
Cc1ccc(-n2c(SCC(=O)N3CCCCC3)nc(O)c(Cc3ccccc3)c2=O)cc1	-1	9.3*	-1	53	-6	0
Oc1c(Br)cc(Br)cc1CNc1ccc(F)cc1	8	-2	-1	0	2	34
CC(C)(C)C1=CC(CC(N)=O)(C(C)(C)C)OC1=O (stereo unspecified)	0	·	·	·	6	·
SMILES	ARFGAP1 inhibitor	IMP-1 inhibitor	VIM-2 inhibitor	PHOSPHO1 inh	ASAP1 GAP inh	Calb FLC
CCOC(=O)/C(N=Nc1sc(C(=O)OC)c(C)c1C(=O)OCC)=C(\O)CCl	1	4.7*	0	-1	0	8
C(#Cc1ccccc1)C[N+]1(CC#Cc2ccccc2)CCCCC1	-16	-1	-1	20	4	82*
O=C(Nc1nc(-c2ccco2)cs1)c1ccccc1	0	-3	-2	88*	-11	31
O=C(C1CCN(S(=O)(=O)c2cccc3nsnc23)CC1)N1CCCc2ccccc21	9	-3	-2	60*	2	-101
Cc1ccc2c(CN3CCN(CCO)CC3)cc(=O)oc2c1C	-6	-2	9.9*	-7	-5	2
CCOc1ccc2nc3cc(NCc4ccc(OC)cc4)ccc3c(N)c2c1	·	-1	-1	33	·	102*
O=S1(=O)c2ccc(Br)cc2OC2CCCC[C@@H]2N1Cc1ccccc1 (stereo partly specified)	7	·	·	·	-14	·
COc1ccc(-c2nnc(NC(=O)c3ccc(F)cc3)o2)cc1	-7	-4	-5	6	-3	92*
CN(C)/C=N/C1=C(C#N)C(c2ccc(Br)cc2)c2ccc3ccccc3c2O1 (stereo unspecified)	7	6.1*	-2	10	4	20
Cc1cc(C)n2c(Br)c(CSc3nc4ccccc4o3)nc2n1	7	2	9.9*	80*	12	4
O=[N+]([O-])c1cccnc1N1CCCCC1	-9	-2	-3	32	-10	-21
COCCN(C(=O)CSc1nnc(-c2ccccc2F)n1C)c1c(N)n(Cc2ccccc2)c(=O)[nH]c1=O	19	-2	1	23	-5	-1
CC1(C(=O)Nc2cccc(NS(C)(=O)=O)c2)CCN1Cc1ccccc1OC(F)F (stereo unspecified)	-5	·	·	·	-5	·
O=C(c1ccccc1)c1sc(Nc2ccc3c(c2)OCO3)nc1-c1ccccc1	0	·	·	·	5	·
O=C(NCc1ccc(Cl)cc1)c1n[nH]c([N+](=O)[O-])c1Cl	6	-3	-4	-5	24	97*
CCN(CC(=O)Nc1ccc2c(c1)OCCO2)C(=O)/C=C/c1ccc(OC)cc1OC	-10	-3	1	62*	9	-2
c1ccc(Nc2ccc(NCCc3c[nH]c4ccccc34)cc2)cc1	8	·	·	·	9	·
Cc1cccc(NC(=S)N/N=C(\c2ccccc2)C(C)C)c1	17	-2	-3	-11	11	102*
O=C(C(=O)N1CCN(S(=O)(=O)c2ccc(OC(F)(F)F)cc2)CC1)c1cccc(C(F)(F)F)c1	-7	·	·	·	6	·
Cc1ccc(N2C(=O)CS/C2=C(\C(Cl)=C(Cl)Cl)[N+](=O)[O-])cc1	19	-3	-3	80*	12	-4
CC(C)/C=C/C(=O)N1CCC(N2CCC(C(=O)NCc3ccccn3)CC2)CC1	-2	-1	-3	70*	-7	0
CC(C)(C)c1ccc(Cc2n[nH]c(=S)[nH]c2=O)cc1	10	0	-3	-1	3	78*

High-throughput results: PubChem BioAssay, several laboratories
